From ChEMBL document CHEMBL4145508 (Eur J Med Chem, 2018)
Calls of active or inactive are those of the source. No cut-off for these calls is given here.

Experiments:
Neuraminidase [1] = molecular target: T1, Neuraminidase (Influenza A virus, UniProt B4URF0); set-up: species or system duck/Guangdong/674/2014(H5N6)
Neuraminidase [2] = molecular target: T1, Neuraminidase; set-up: species or system chicken/china/1220/2012(H5N1)
Influenza A virus [3] = assay: Antiviral activity against influenza A virus duck/Guangdong/674/2014(H5N6) infected in chicken embryo fibroblasts assessed as effect on embryo survival at 0.625 mmol/L preincubated with virus for 1 hr followed by viral infection measured after […]; type: functional, organism-based
Influenza A virus [4] = assay: Antiviral activity against influenza A virus chicken/china/1220/2012(H5N1) infected in chicken embryo fibroblasts assessed as effect on embryo survival at 0.15625 mmol/L preincubated with virus for 1 hr followed by viral infection measured after […]; type: functional, organism-based
Influenza A virus [5] = assay: Antiviral activity against influenza A virus duck/Guangdong/674/2014(H5N6) infected in chicken embryo fibroblasts assessed as reduction in viral cytopathic effect preincubated with virus for 1 hr followed by viral infection measured after 2 days by CCK-8 assay; type: functional, organism-based
Influenza A virus [6] = assay: Antiviral activity against influenza A virus chicken/china/1220/2012(H5N1) infected in chicken embryo fibroblasts assessed as reduction in viral cytopathic effect preincubated with virus for 1 hr followed by viral infection measured after 2 days by CCK-8 assay; type: functional, organism-based
Influenza A virus [7] = assay: Antiviral activity against influenza A virus duck/Guangdong/674/2014(H5N6) infected in chicken embryo fibroblasts assessed as effect on embryo survival at 2.5 mmol/L preincubated with virus for 1 hr followed by viral infection measured after […]; type: functional, organism-based
Influenza A virus [8] = assay: Antiviral activity against influenza A virus chicken/china/1220/2012(H5N1) infected in chicken embryo fibroblasts assessed as effect on embryo survival at 0.0390625 mmol/L preincubated with virus for 1 hr followed by viral infection measured after […]; type: functional, organism-based
[9] = Cytotoxicity against chicken embryo fibroblasts assessed as reduction in cell viability after 2 days by CCK-8 assay; type: cell-based, Gallus gallus, Fibroblast
Outline: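 Chicken embryo fibroblasts grown 24 h at 37 °C, then exposed without virus to compounds dissolved in water and serially diluted 3-fold in DMEM. Incubation was at 37 °C under 5% CO₂, with viability read by CCK-8 at 2 days. CC₅₀, the concentration giving a 50% drop in viability, was fitted from the concentration curve.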

Influenza A virus [10] = assay: Antiviral activity against influenza A virus duck/Guangdong/674/2014(H5N6) infected in chicken embryo fibroblasts assessed as effect on embryo survival at 0.15625 mmol/L preincubated with virus for 1 hr followed by viral infection measured after […]; type: functional, organism-based
Influenza A virus [11] = assay: Antiviral activity against influenza A virus duck/Guangdong/674/2014(H5N6) infected in chicken embryo fibroblasts assessed as effect on embryo survival at 0.0390625 mmol/L preincubated with virus for 1 hr followed by viral infection measured after […]; type: functional, organism-based
Influenza A virus [12] = assay: Antiviral activity against influenza A virus duck/Guangdong/674/2014(H5N6) infected in chicken embryo fibroblasts assessed as effect on embryo survival at 10 mmol/L preincubated with virus for 1 hr followed by viral infection measured after […]; type: functional, organism-based
Influenza A virus [13] = assay: Antiviral activity against influenza A virus chicken/china/1220/2012(H5N1) infected in chicken embryo fibroblasts assessed as effect on embryo survival at 10 mmol/L preincubated with virus for 1 hr followed by viral infection measured after […]; type: functional, organism-based
Influenza A virus [14] = assay: Antiviral activity against influenza A virus chicken/china/1220/2012(H5N1) infected in chicken embryo fibroblasts assessed as effect on embryo survival at 0.625 mmol/L preincubated with virus for 1 hr followed by viral infection measured after […]; type: functional, organism-based
Influenza A virus [15] = assay: Antiviral activity against influenza A virus chicken/china/1220/2012(H5N1) infected in chicken embryo fibroblasts assessed as effect on embryo survival at 2.5 mmol/L preincubated with virus for 1 hr followed by viral infection measured after […]; type: functional, organism-based

T1 sequence (B4URF0 whole entry): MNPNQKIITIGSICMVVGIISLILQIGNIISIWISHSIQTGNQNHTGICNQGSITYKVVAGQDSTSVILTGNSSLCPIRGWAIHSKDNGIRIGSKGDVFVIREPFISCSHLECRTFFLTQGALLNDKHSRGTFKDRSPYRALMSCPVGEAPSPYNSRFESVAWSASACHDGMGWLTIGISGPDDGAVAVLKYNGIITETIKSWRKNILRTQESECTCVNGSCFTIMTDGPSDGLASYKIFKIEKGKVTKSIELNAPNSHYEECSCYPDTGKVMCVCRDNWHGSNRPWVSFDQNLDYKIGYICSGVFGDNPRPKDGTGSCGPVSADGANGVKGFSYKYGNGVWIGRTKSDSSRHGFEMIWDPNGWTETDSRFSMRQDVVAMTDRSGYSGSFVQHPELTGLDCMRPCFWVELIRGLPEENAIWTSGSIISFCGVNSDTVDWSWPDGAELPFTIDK

Structure (SMILES)	IC50 (Neuraminidase [1]) [µM]	IC50 (Neuraminidase [2]) [µM]	also measured
CCC(CC)O[C@@H]1C=C(C(=O)NCc2ccc(Br)cc2)C[C@H](N)[C@H]1NC(C)=O	6.01	2.07	–
CCC(CC)O[C@@H]1C=C(C(=O)NCCc2ccccc2F)C[C@H](N)[C@H]1NC(C)=O	5.12	3.17	–
CCC(CC)O[C@@H]1C=C(C(=O)NCc2cc(F)cc(F)c2)C[C@H](N)[C@H]1NC(C)=O	10.4	2.22	–
CCC(CC)O[C@@H]1C=C(C(=O)NCc2cccc(Cl)c2)C[C@H](N)[C@H]1NC(C)=O	7.86	3.02	–
CCC(CC)O[C@@H]1C=C(C(=O)NCc2ccc(OC)cc2)C[C@H](N)[C@H]1NC(C)=O	> 40	> 40	–
CCC(CC)O[C@@H]1C=C(C(=O)N[C@H](C(=O)O)C(C)C)C[C@H](N)[C@H]1NC(C)=O [listing 1 of 2 here]	0.304	0.342	–
CCC(CC)O[C@@H]1C=C(C(=O)NCc2ccc(-c3ccsc3)cc2)C[C@H](N)[C@H]1NC(C)=O	> 40	29.8	–
CCC(CC)O[C@@H]1C=C(C(=O)NCc2ccc(F)cc2)C[C@H](N)[C@H]1NC(C)=O	2.78	0.94	–
CCC(CC)O[C@@H]1C=C(C(=O)NCc2ccc(-c3ccccc3)cc2)C[C@H](N)[C@H]1NC(C)=O	0.99	0.96	–
CCC(CC)O[C@@H]1C=C(C(=O)NCc2ccc(F)cc2Cl)C[C@H](N)[C@H]1NC(C)=O	19.4	3.91	–
CCC(CC)O[C@@H]1C=C(C(=O)N[C@H](C)C(=O)O)C[C@H](N)[C@H]1NC(C)=O	1.07	1.35	–
CCC(CC)O[C@@H]1C=C(C(=O)NCc2ccccc2F)C[C@H](N)[C@H]1NC(C)=O	14.7	6.26	–
CCC(CC)O[C@@H]1C=C(C(=O)NCc2ccc(-c3cccs3)cc2)C[C@H](N)[C@H]1NC(C)=O	10.9	7.75	–
C=CCNC(=O)C1=C[C@@H](OC(CC)CC)[C@H](NC(C)=O)[C@@H](N)C1	0.41	5.03	–
CCC(CC)O[C@@H]1C=C(C(=O)NCCc2cccc(F)c2)C[C@H](N)[C@H]1NC(C)=O	32.5	15.2	–
CCC(CC)O[C@@H]1C=C(C(=O)NCc2cccc(F)c2)C[C@H](N)[C@H]1NC(C)=O	11.4	5.09	–
CCC(CC)O[C@@H]1C=C(C(=O)NCCN2CCOCC2)C[C@H](N)[C@H]1NC(C)=O	12.1	4.24	–
CCC(CC)O[C@@H]1C=C(C(=O)Nc2ccc(F)cc2)C[C@H](N)[C@H]1NC(C)=O	16.3	11.7	–
CCC(CC)O[C@@H]1C=C(C(=O)Nc2ccc(N3CCOCC3=O)cc2)C[C@H](N)[C@H]1NC(C)=O	2.27	1.46	–
CCC(CC)O[C@@H]1C=C(C(=O)NCc2ccccc2)C[C@H](N)[C@H]1NC(C)=O	19.9	9.87	–
CCC(CC)O[C@@H]1C=C(C(=O)N(C)CCc2cccc(F)c2)C[C@H](N)[C@H]1NC(C)=O	2.51	2.65	–
CCC(CC)O[C@@H]1C=C(C(=O)NCc2ccc(C)cc2)C[C@H](N)[C@H]1NC(C)=O	11	2.91	–
CCC(CC)O[C@@H]1C=C(C(=O)NCc2ccc(C(F)(F)F)cc2)C[C@H](N)[C@H]1NC(C)=O	8.78	10.9	–
CCC(CC)O[C@@H]1C=C(C(=O)N[C@H](C(=O)O)C(C)C)C[C@H](N)[C@H]1NC(C)=O [listing 2 of 2 here]	0.248	0.135	–
CCC(CC)O[C@@H]1C=C(C(=O)O)C[C@H](N)[C@H]1NC(C)=O [OSELTAMIVIR CARBOXYLATE]	–	–	Activity (Influenza A virus [3]): inactive; Activity (Influenza A virus [4]): inactive; EC50 (Influenza A virus [5]): 0.73 µM; EC50 (Influenza A virus [6]): 1.35 µM; Activity (Influenza A virus [7]): inactive; Activity (Influenza A virus [8]): inactive; CC50 at 48 h [9]: > 1000 µM; Activity (Influenza A virus [10]): inactive; Activity (Influenza A virus [11]): inactive; Activity (Influenza A virus [12]): inactive
CCC(CC)O[C@@H]1C=C(C(=O)N[C@@H](C(=O)O)C(C)C)C[C@H](N)[C@H]1NC(C)=O	0.0967	0.0883	Activity (Influenza A virus [13]): Active; Activity (Influenza A virus [3]): inactive; Activity (Influenza A virus [4]): inactive; EC50 (Influenza A virus [5]): 1.31 µM; EC50 (Influenza A virus [6]): 4.26 µM; Activity (Influenza A virus [7]): inactive; Activity (Influenza A virus [8]): inactive; CC50 at 48 h [9]: > 1000 µM; Activity (Influenza A virus [14]): inactive; Activity (Influenza A virus [15]): inactive; Activity (Influenza A virus [10]): inactive; Activity (Influenza A virus [11]): inactive; Activity (Influenza A virus [12]): Active
CCC(CC)O[C@@H]1C=C(C(=O)NCC(=O)O)C[C@H](N)[C@H]1NC(C)=O	2.16	2.53	–
CCC(CC)O[C@@H]1C=C(C(=O)N[C@@H](C)C(=O)O)C[C@H](N)[C@H]1NC(C)=O	1.28	2.2	–
